Compound activity deposited in PubChem by The Scripps Research Institute Molecular Screening Center.
Shown are actives, neighbours in structure and some others; about 2.8% of the full set was active somewhere.
PAFAH2 FP inh: PAFAH2 (human) inhibition; inhibition, % at 3.39 µM; recombinant PAFAH2, FP-rhodamine activity probe, fluorescence polarization; Q99487; hit rate 0.99% among 340,000;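 active = inhibition above the mean over all tested compounds plus 3 SD, cut at about 30% in these data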;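 also: inhibitors block probe labeling of enzyme so polarization drops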
PAFAH1B3 FP inh: blocks human PAF acetylhydrolase 1B catalytic subunit 3 | inhibition, % at 3.39 µM | Q15102 | hit rate 0.28% among 340,000 | recombinant PAFAH1B3, FP-rhodamine probe, fluorescence polarization;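 active = inhibition above the screen-wide average of all tested compounds plus 3 SD, cut at about 25% in these data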
PAFAH1B2 inh: blocks human PAF acetylhydrolase 1b catalytic subunit 2 | recombinant PAFAH1B2, FP-rhodamine activity probe, fluorescence polarization | AID 492953 | P68402 | inhibition, % at 3.39 µM | hit rate 1.2% among 340,000;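 active = inhibition above the mean of all tested compounds plus 3 SD, cut at about 24% in these data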
Target sequence (P68402 whole entry, looked up): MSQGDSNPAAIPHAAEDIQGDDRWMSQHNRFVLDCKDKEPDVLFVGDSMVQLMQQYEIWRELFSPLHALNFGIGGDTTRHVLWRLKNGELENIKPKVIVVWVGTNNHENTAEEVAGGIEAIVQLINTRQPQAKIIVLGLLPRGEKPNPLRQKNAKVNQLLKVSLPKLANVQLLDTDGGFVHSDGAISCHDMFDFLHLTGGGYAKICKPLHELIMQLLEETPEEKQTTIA
ABHD4 inh: inhibits mouse alpha/beta hydrolase domain 4; purified mABHD4, FP-Rh probe fluorescence polarization; hit rate 0.54% among 370,000; inhibition, % at 8.92 µM;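 active = inhibition exceeding the mean over every tested compound plus 3 SD, cut at about 30% in these data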
Target sequence (Q8VD66 whole entry, looked up, the tested form may be a part): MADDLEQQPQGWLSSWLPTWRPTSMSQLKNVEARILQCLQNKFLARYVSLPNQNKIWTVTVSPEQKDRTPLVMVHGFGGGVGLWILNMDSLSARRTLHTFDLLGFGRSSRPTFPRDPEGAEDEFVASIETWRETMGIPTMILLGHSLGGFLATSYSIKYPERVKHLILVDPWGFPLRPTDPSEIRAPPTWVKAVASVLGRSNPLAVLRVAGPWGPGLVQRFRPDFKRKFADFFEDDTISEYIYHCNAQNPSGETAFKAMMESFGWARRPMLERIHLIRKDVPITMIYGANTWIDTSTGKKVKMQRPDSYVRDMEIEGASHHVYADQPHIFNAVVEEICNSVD
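System: mouse ABHD4 enzyme, wild type / Medium: HEPES pH 7.0, NaCl, Pluronic buffer / Reagent: FP-Rh activity-based fluorescent probe / Control set: S159A mutant high control, sample median low control / Detection: fluorescence polarization with parallel and perpendicular emission, 525/598 nm / Schedule: 45 min + 60 min at 25 °C / Compound dosing: 8.92 µM, single dose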
pPAFAH FP inh: inhibitors of human plasma PAF acetylhydrolase (pPAFAH); Q13093; recombinant pPAFAH, FP-rhodamine probe fluorescence polarization; AID 463082; hit rate 1.5% among 330,000; inhibition, % at 3.39 µM;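 active = inhibition above the mean inhibition across the screen plus 3 SD, cut at about 25% in these data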;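 also: inhibitors block binding of the rhodamine activity-based probe so polarization drops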
HTRA1 inhibitor: blocks human HTRA1 serine peptidase | inhibition, % at 5.96 µM | AID 504803 | recombinant HTRA1, FP-rhodamine activity-based probe, fluorescence polarization | Q92743 | hit rate 0.5% among 340,000; in the data active = inhibition above about 36%
PAFAH2 confirm: confirmation of human PAFAH2 inhibitors | shares compounds with PAFAH2 FP inh | recombinant PAFAH2, FP-rhodamine activity probe, fluorescence polarization | inhibition, % at 3.39 µM | hit rate 65% among 2,300;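 active = mean inhibition over three repeats above a set limit taken from the earlier primary screen, cut at about 30% in these data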;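 also: inhibitor blocks binding of rhodamine activity probe so polarization falls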
Each line names hits and unclear results; the compound was inactive in the other large screens (follow-up assays come after a bar, where shown).

N#Cc1ccc(Cl)cc1NC(=O)COC(=O)c1cccc(S(=O)(=O)N2CCOCC2)c1	PAFAH2 FP inh 46 | PAFAH2 confirm 38
CCN(C)C(=O)CNc1nnnn1-c1ccccc1	none (no result: PAFAH2 FP inh, PAFAH1B3 FP inh, PAFAH1B2 inh, pPAFAH FP inh, HTRA1 inhibitor)
COC(=O)[C@@]12CCCCC3=C1N(CCC3)C(=O)[C@H]2CC(=O)NCc1ccccc1	none (no result: PAFAH2 FP inh, PAFAH1B3 FP inh, PAFAH1B2 inh, pPAFAH FP inh, HTRA1 inhibitor)
COc1cc(/C=N/n2c(-c3cc(-c4ccccc4)n[nH]3)n[nH]c2=S)ccc1OCc1ccccc1	none (no result: PAFAH2 FP inh, PAFAH1B3 FP inh, PAFAH1B2 inh, pPAFAH FP inh, HTRA1 inhibitor)
CC(CCc1ccccc1)NC(=O)COC(=O)c1ccc(NC(N)=O)cc1 (stereo unspecified)	PAFAH2 FP inh 67 | PAFAH2 confirm 64
O=C(OCc1nc2ccccc2[nH]1)C12CC3CC(CC(C3)C1)C2	PAFAH2 FP inh 57 | PAFAH2 confirm 49
CCC(=O)N1CCc2cc(Br)c(S(=O)(=O)NCCCN(C)Cc3ccccc3)cc21	none (no result: PAFAH2 FP inh, PAFAH1B3 FP inh, PAFAH1B2 inh, pPAFAH FP inh, HTRA1 inhibitor)
Cc1oc2c(c1C(=O)O)C(=O)c1ccccc1C2=O	none
CC(C)CNC(=O)OCc1cn(Cc2ccc(F)cc2F)nn1	none (no result: PAFAH2 FP inh, PAFAH1B3 FP inh, PAFAH1B2 inh, pPAFAH FP inh, HTRA1 inhibitor)
COc1cccc(CC(=O)OCC(=O)NC2(C#N)CCCCC2)c1	PAFAH2 FP inh 32 | PAFAH2 confirm inactive
COCCN1C(=O)/C(=C2/C(=O)N(CC(=O)Nc3ccccc3Cl)c3ccccc32)SC1=S	none
Cc1cc(C(=O)OCC(=O)NC2(C#N)CCCCC2)c(C)o1	PAFAH2 FP inh 75 | PAFAH2 confirm 75
Cc1ccc(NC(=O)CSc2ccccc2)cc1S(=O)(=O)N1CCCCC1	none
CCOC(=O)N1CCN(C2=C(NS(=O)(=O)c3ccc(C)cc3)C(=O)c3ccccc3C2=O)CC1	none
COc1ccc(C(=O)OCC(=O)NC(C)CCc2ccccc2)cc1 (stereo unspecified)	PAFAH2 FP inh 75 | PAFAH2 confirm 68
Cc1cc(C(=O)OCC(=O)NC2CCCCC2)c(C)o1	PAFAH2 FP inh 84 | PAFAH2 confirm 63
CN(C(=O)COC(=O)c1ccc(Cl)s1)C1(C#N)CCCCC1	PAFAH2 FP inh 30 (no result: pPAFAH FP inh) | PAFAH2 confirm inactive
Cc1ccc(S(=O)(=O)N(CC(=O)Nc2ccccc2C(=O)O)c2ccccc2C)cc1	none
Cc1ccc2nc(-c3cccs3)oc(=O)c2c1	PAFAH2 FP inh 54 | PAFAH2 confirm 54
COC(=O)[C@]12C[C@H](CC(=O)N3CCN(C(=O)c4ccco4)CC3)C(=O)N(Cc3ccco3)C1=C[C@H](COCc1ccccc1)O[C@@H]2C	none (no result: PAFAH2 FP inh, PAFAH1B3 FP inh, PAFAH1B2 inh, pPAFAH FP inh, HTRA1 inhibitor)
O=C(COC(=O)c1ccccc1SCC(=O)N1CCCC1)Nc1ccccc1	PAFAH2 FP inh 88 | PAFAH2 confirm 80
Cc1ccc(C(=O)OCC(=O)NC2CCCc3ccccc32)o1 (stereo unspecified)	PAFAH2 FP inh 33 | PAFAH2 confirm inactive
CCCc1cc(=O)[nH]c(SCC(=O)N2CC3(C)CC2CC(C)(C)C3)n1 (stereo unspecified)	PAFAH2 FP inh 36 | PAFAH2 confirm inactive
CCn1c(C)nc2cc(C(=O)OC(C(F)(F)C(F)F)C(F)(F)C(F)F)ccc21	PAFAH2 FP inh 90 | PAFAH2 confirm 79
CNS(=O)(=O)c1cccc(C(=O)OCC(=O)NC2CCCC(C)C2C)c1 (stereo unspecified)	PAFAH2 FP inh 63 | PAFAH2 confirm 49
CC(=O)CC[C@@H]1CC[C@]2(CCCN(C(=O)c3ccco3)C2)O1	none (no result: PAFAH2 FP inh, PAFAH1B3 FP inh, PAFAH1B2 inh, pPAFAH FP inh, HTRA1 inhibitor)
COc1nc(OC)nc(N2CCC(C(=O)N(C)Cc3ccccc3F)CC2)n1	none (no result: PAFAH2 FP inh, PAFAH1B3 FP inh, PAFAH1B2 inh, pPAFAH FP inh, HTRA1 inhibitor)
CCN(CC)c1ccc(C(=O)OCC(=O)Nc2ncccn2)cc1	PAFAH2 FP inh 77 | PAFAH2 confirm 70
COC(=O)[C@]12C[C@H](CC(=O)N3CCCC3)C(=O)N(CCc3ccc(OC)c(OC)c3)C1=C[C@H](C(C)(C)C)O[C@@H]2C	none (no result: PAFAH2 FP inh, PAFAH1B3 FP inh, PAFAH1B2 inh, pPAFAH FP inh, HTRA1 inhibitor)
C=CCn1c(O)c(N=NC(=O)c2ccccc2NS(=O)(=O)c2cccs2)c2ccccc21	PAFAH2 FP inh 37 | PAFAH2 confirm inactive
CNC(=O)COC(=O)/C=C/c1ccco1	none
COc1ccc2nc(NC(=O)Nc3ccccc3OC)sc2c1	none
COC(=O)c1sccc1-c1ccc(/C=N/OC(=O)c2cccs2)o1	PAFAH2 FP inh 50 | PAFAH2 confirm inactive
COc1cccc(-c2ccc(CC[C@H]3O[C@H]4CC[C@@H](CO)O[C@H]4C[C@H]3NC(=O)c3cnccn3)cc2)c1	none (no result: PAFAH2 FP inh, PAFAH1B3 FP inh, PAFAH1B2 inh, pPAFAH FP inh, HTRA1 inhibitor)
COc1ccc(/C=C/C(=O)OCC(=O)NC(C)CCc2ccccc2)cc1OC (stereo unspecified)	PAFAH2 FP inh 64 | PAFAH2 confirm 59
